Shown are actives, neighbours in structure and some others; about 3.6% of the full set was active somewhere.
AHR activator = AHR activators, primary screen, cell-based, luminescence, luciferase reporter, human; Aryl hydrocarbon receptor (Homo sapiens), P35869; AHR-responsive luciferase reporter cells; activation, % at 5 µM; 320,000 tested, 2.5% active; in the data active = activation above about 47%;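 note: 0% = vehicle wells and 100% = reference agonist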
STAT3 act = IL-6 driven STAT3 reporter potentiators, primary screen, U3A cells, luciferase, luminescence, MLSCN library; IL-6 STAT3-luciferase reporter; 100% = signal with IL-6 EC80 alone; activation (% of control), % at 5.6 µM; 190,000 tested, 0.91% active;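 active = activation above the screen-wide mean of compound activation plus 3 SD, cut at about 130% in these data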;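 note: 0% = background luminescence of wells with medium and substrate only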
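Detection: reporter luminescence signal / Assay system: STAT1-lacking human U3A cells, STAT3 luciferase reporter / Incubation: compound pre-incubation 1 h before IL-6, then 6 h stimulation at 37 °C / Control set: IL-6-only high control / Read-out: % activation relative to IL-6 control / Probe or stimulus: Interleukin-6, 33 ng/mL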
PERK inh = block of dimerizer-induced PERK translation repression, primary screen, PERK inhibitor project, CHO PERK-DD cells, SEAP luminescence, HTS | CHO PERK-DD fusion, SEAP luminescence translation reporter | inhibition, % at 5.6 µM | 220,000 tested, 0.17% active | AID 1416, 2008;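 active = inhibition above the mean inhibition of all tested compounds plus 3 SD, set separately per screening campaign, cut at about 2.9% in these data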;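 note: PERK kinase domain activated by AP20187 dimerizer at 100 nM; 0% = DMSO with dimerizer and 100% = rapamycin at 8.4 µM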
PolyA inh = polyadenylation inhibitors in yeast reporter cells, primary screen, luminescence, S. cerevisiae. S. cerevisiae SKY197-pL101 polyadenylation reporter, beta-gal luminescence; efflux-impaired pdr1/pdr3 knockout yeast; score 100 = 6 SD above DMSO. activity score, % at 12 µM. 300,000 tested, 0.02% active;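 active = lowest replicate activity score at least 50, where 100 means six control SD above control mean; inconclusive = lowest score under 50 but half or more replicates reach 50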;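 note: yeast exposed to compound for 9 h at 30 °C; higher score means more reporter readthrough which indicates perturbed polyadenylation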
Hsp70 act = Hsp70 transcriptional activators, primary screen, cell-based, HeLa, Hsp70 promoter luciferase, luminescence, 10 µM; HeLa Hsp70 promoter luciferase reporter; scaled: vehicle 0, proteasome-inhibitor control 100%; activation, % at 10 µM; 200,000 tested, 0.04% active;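 active = activation above the mean across all tested compounds plus 3 SD, cutoff set per campaign, cut at about 5.5% in these data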;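 note: 100% = MG132 at 30 µM as the positive control and 0% = DMSO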
HSF1 inhib = HSF1 inhibitors in luciferase reporter cells, primary screen, cell-based, NIH3T3, luminescence. 300,000 tested, 0.77% active. NIH3T3-HGL HSE-luciferase, MG132-induced, luminescence 8 h; stronger effect = lower value. activity change, negative = inhibition, % at 7.5 µM (by protocol);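 active = more than half of replicate wells show activity change below -50%, luminescence cut by over half; inconclusive = some wells, but at most half, below -50%; inactive = no replicate well below -50%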;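 note: luciferase reports HSF-1 transcriptional activity via heat shock element; 0% = median of DMSO wells and -100% = zero luminescence signal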
AHR act confirm = AHR activators, confirmation, cell-based, luminescence, luciferase reporter, human. shares compounds with AHR activator. human cells, AHR-responsive luciferase reporter. activation, % at 9 µM. 2,300 tested, 87% active; in the data active = activation above about 49%;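 note: HepG2 hepatoma cells carrying a DRE-driven firefly luciferase reporter; 0% = vehicle wells and 100% = reference agonist wells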
PXR counter = human PXR activators, counter-screen for AHR activator project, cell-based, luciferase luminescence; shares compounds with AHR activator; cell-based PXR reporter; activation, % at 11.6 µM; 2,300 tested, 88% active; AID 434939, 2010; in the data active = activation above about 11%;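 note: human hepatoma DPX-2 cells expressing full-length human PXR; 0% = DMSO and 100% = reference agonist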
The depositor's hits bear a star; ? = inconclusive; . = no result given.

SMILES	AHR activator	STAT3 act	PERK inh	PolyA inh	Hsp70 act	HSF1 inhib	AHR act confirm	PXR counter
Cc1cc(Nc2ccc(Cl)cc2)n2nnnc2n1	143.3*	96.5	0.7	-17.4	-0.1	2.6	90.6*	13.8*
Fc1ccc(Nc2cccc3nccnc23)cc1	137.4*	101.9	-0.2	-0.4	0.1	0.7	57.7*	13.1*
CCOC(=O)N1CCN(C(=O)c2ccc3nc4ccc(Cl)cc4c(=O)n3c2)CC1	5.1	96.8	-0.7	-12.0	-0.1	-1.0	.	.
CC(=O)Nc1ccc(NC(=S)NC(=O)c2oc3ccccc3c2C)cc1	17.9	94.3	-0.1	-16.9	-0.5	-0.4	.	.
Cc1ccc(C(=O)NCc2nc3ccccc3[nH]2)o1	2.8	.	.	-7.9	.	1.7	.	.
C=CCOC(=O)c1c(C)nc2cc3c(cc2c1C)OCO3	107.9*	90.2	-1.5	2.9	-0.3	3.9	56.5*	53.2*
Cc1cc(NC(=O)c2cc(-c3ccc(C)s3)nc3ccccc23)no1	11.4	91.5	1.0	-4.5	-0.1	-4.3	.	.
COc1ccc(CC(=O)N(C)CC(=O)Nc2ccc(F)cc2)cc1S(=O)(=O)N1CCOCC1	2.4	.	.	.	.	.	.	.
N/C(=N\OC(=O)c1ccc(Cl)cc1[N+](=O)[O-])c1cccnc1	90.3*	.	0.1	-17.0	.	19.2	91.1*	15.3*
Cc1c(C(=O)O/N=C(\N)c2ccccn2)cccc1[N+](=O)[O-]	97.0*	.	-0.5	2.4	.	16.1	92.0*	11.6*
O=C(N/N=C/c1ccccc1F)c1ccc(COc2ccccc2Cl)o1	22.2	114.1	0.6	24.4	-0.5	-7.8	.	.
CCC1CCCCN1S(=O)(=O)c1ccc(NC(=O)c2ccncc2)cc1 (stereo unspecified)	2.7	.	.	-3.9	.	0.3	.	.
O=c1/c(=C\c2cccn2-c2ccccc2)sc2nc3ccccc3n12	.	98.5	1.2	.	0.2	.	.	.
CC(C)(C)OC(=O)[C@H](Cc1ccccc1)NC(=O)c1nc[nH]c1C(=O)N1CCNCC1	2.0	.	.	.	.	.	.	.
Cc1cccc(C)c1NC(=O)CCc1nnc2ccc(N3CCCC3)nn12	2.3	.	.	1.9	.	-2.3	.	.
O=C(N/N=C/c1c[nH]c2c1ccc1ccccc12)c1ccc([N+](=O)[O-])cc1	104.8*	102.4	0.9	7.1	0.2	-7.0	79.1*	11.2*
CCOc1ccc(Br)cc1C(=O)N/N=C/c1ccccn1	22.0	.	.	-2.5	.	-3.2	.	.
Cc1c(NC(=O)c2ccco2)cccc1-c1nc2cccnc2s1	109.0*	116.3	0.2	0.9	-0.4	3.1	89.6*	14.3*
COc1ccccc1-c1cn(-c2ccccc2)c(=S)[nH]1	112.0*	.	.	-4.1	.	1.8	108.7*	105.1*
COc1ccc(C(=O)NNC(=S)NC(=O)c2ccc(OC)cc2)cc1	3.2	.	.	1.3	.	-2.9	.	.
O=C(N/N=C/c1cc([N+](=O)[O-])ccc1O)c1ccc(COc2ccc3c(c2)CCC3)o1	.	.	.	-22.3	.	-8.0	.	.
CCOc1cccc(C(=O)Nc2ccccc2C(=O)N2CCN(C)CC2)c1	3.0	.	.	1.7	.	3.6	.	.
COc1cc2ccccc2cc1C(=O)Nc1ccc(C)cc1	83.2*	.	.	-10.9	.	21.3	92.1*	.
O=C1CC(N2CCN(c3ccc(F)cc3)CC2)C(=O)N1c1ccc2c(c1)OCO2 (stereo unspecified)	-0.1	94.0	1.6	-12.1	-0.2	13.8	.	.
Cc1ccc(C(=O)N/N=C/c2ccc(-c3ccccc3[N+](=O)[O-])o2)cn1	93.1*	119.7	0.5	10.2	-0.2	14.8	109.3*	15.6*
SMILES	AHR activator	STAT3 act	PERK inh	PolyA inh	Hsp70 act	HSF1 inhib	AHR act confirm	PXR counter
COc1ccc(N/N=C(/C(C)=O)N2CCCc3ccccc32)cc1	7.9	.	0.7	-4.7	.	16.9	.	.
Cc1ccc2cc3c(NC(=O)c4ccco4)nn(C)c3nc2c1	81.7*	92.0	-1.9	-27.6	0.4	-0.6	97.0*	2.2
O=C1N=c2ccccc2=C1c1sc(=S)n(CC2CCCO2)c1O (stereo unspecified)	8.6	79.6	0.8	16.5	0.1	11.6	.	.
CCc1ccccc1S(=O)(=O)Cc1ccc(C(=O)N2CCN(c3ccccn3)CC2)o1	83.9*	101.4	0.6	-5.1	-0.2	0.3	65.2*	106.9*
Cc1ccc2cc(CN(Cc3ccc(F)cc3)Cc3nnnn3C3CCCC3)c(=O)[nH]c2c1	0.7	103.3	-0.9	?	-0.4	1.8	.	.
Cc1cc(=O)[nH]c(-c2ccc(C(F)(F)F)cc2)n1	87.3*	.	1.6	-8.3	.	1.8	113.8*	10.9*
Cc1cccn2c(=O)c(C=O)c(N3CCN(c4ccccc4)CC3)nc12	95.2*	114.6	-0.7	-4.1	0.0	6.1	81.0*	65.2*
CC(=O)c1ccc(S(=O)(=O)Nc2ccc(C(=O)N(C)CC(=O)Nc3cccc(C)c3C)cc2)cc1	1.8	.	.	.	.	.	.	.
CC(=O)N(Cc1ccco1)c1nc(C(=O)Nc2ccc(Cl)cc2)c(C)s1	90.3*	94.8	-0.4	25.5	0.2	15.4	65.6*	62.7*
CCC(C)N1CCC(Oc2ccc(C(=O)NCc3ccccn3)cc2)CC1 (stereo unspecified)	2.1	.	.	23.6	.	-2.9	.	.
Cc1cccc(N2CCN(C(=O)C3CCC(=O)N(C4CC4)C3)CC2)c1C (stereo unspecified)	1.7	.	.	13.3	.	-0.9	.	.
Cc1ccc(Nc2cc(C)nc3nc(C)nn23)cc1	124.4*	90.4	-0.3	-10.8	-0.2	-4.6	13.7	8.5
CCc1[nH]nc(C(=O)N2CCCC(Nc3cccc(F)c3)C2)c1C (stereo unspecified)	7.3	.	.	-8.5	.	-45.4	.	.
CCCn1c(C)cc(C(=O)COc2ccc(C)nc2[N+](=O)[O-])c1C	2.7	86.3	-0.3	-20.9	-0.4	-17.1	.	.
c1csc(-c2nc3c4ccccc4c4ccccc4c3[nH]2)c1	112.2*	92.9	-1.9	-47.6	-0.1	7.3	95.8*	25.1*
CC(c1ccccc1)n1c(N2CCN(C)CC2)nc2c1c(=O)[nH]c(=O)n2C (stereo unspecified)	-1.2	.	.	18.1	.	-3.1	.	.
COCCNC(=O)COc1cccc2c1OC(C)(C)C2	-0.5	104.7	0.4	3.1	0.2	.	.	.
CNC(=O)c1[nH]cnc1C(=O)Nc1cccc(C)c1	101.2*	.	.	.	.	.	133.0*	24.4*
O=C(Nc1ccccc1)c1cc2ccccc2o1	92.9*	65.1	-0.5	-17.8	0.2	19.4	68.0*	21.4*
O=C(Nc1ccccc1Br)C1CCN(S(=O)(=O)c2cccs2)CC1	-3.7	.	.	.	.	.	.	.
O=C(Nc1cccc(F)c1)c1c(F)c(F)c(F)c(F)c1F	95.0*	94.9	0.0	-13.4	-0.3	-10.5	71.6*	30.5*
COc1cc(Cl)cc(/C=C/c2ccc3cccc(O)c3n2)c1OC	39.5	.	.	5.5	.	-4.2	.	.

Bioassay records as filed in PubChem.
